High-throughput results: PubChem, several laboratories
Sampled rows, rich in hits. Any-hit rate of the full collection: about 12%.
L major viab: reduces viability of Leishmania major promastigotes; inhibition, % at 10 µM; resazurin fluorescence viability; 9% of 200,000 active; in the data active = inhibition above about 50%;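 also: promastigotes grown with compound for 44 hours at 28 °C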
MT stabilizer: stabilizes microtubules in HeLa cells | HeLa tubulin immunostaining HCS, 24 h; share of cells brighter than vehicle mean+2SD | % tubulin-high responders, % at 10 µM | 0.83% of 200,000 active | AID 2205;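 active = plate Z-score above 3 for both tubulin-high and condensed-nucleus cell shares, with cell loss under 80%, at 10 µM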;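 also: anti alpha tubulin signal scored within the nucleus-defined area of each cell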
Autophagy HCS: modulators of autophagy; MEF GFP-LC3 puncta imaging; test concentration mostly 10 µM; calls only at 10 µM (by protocol); 0.98% of 190,000 active; AID 463193;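 active = percentage of spot-positive cells more than 3 SD above its plate mean, without a fluorescence outlier flag or 80% toxicity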;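 also: spot-positive cell cutoff set from DMSO-treated cells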
bCat nuc transl: modulators of beta-catenin nuclear translocation; AID 1665; 0.3% of 190,000 active; nuclear translocation activity, % at 5 µM; HeLa beta-catenin nuclear translocation, immunofluorescence imaging;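 active = nuclear translocation activity above 50% at 5 µM, with a well cell count of 50 or more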;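 also: per-cell ratio of nuclear to cytoplasmic median beta-catenin stain intensity; plate controls were DMSO negative control for no effect and GSK-3 inhibitor IX positive control for full effect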
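Assay system: human HeLa cells, native beta-catenin; doses: 5 µM primary, 0.02–20 µM confirmation; incubation: compound treatment 24 h, 37°C, 5% CO2; technique: fluorescence imaging of beta-catenin antibody stain plus DAPI; measure: % activation, nuclear-to-cytoplasmic median beta-catenin signal ratio per cell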
Dynein cargo inh: blocks dynein driven cargo transport along microtubules | 3617.4 mouse cells, GR-EGFP nuclear translocation imaging; test concentration mostly 20 µM; stimulated with dexamethasone, 1 µM; active compounds read low | z-score, hits read low | 0.47% of 220,000 active;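 active = plate z-score of nuclear minus cytoplasmic receptor signal below a set negative limit, without overly bright fluorescence or cell loss, cut at about -3.5 in these data, passing the limit was not always enough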;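 also: z-score of nuclear minus cytoplasmic ring GR-EGFP intensity difference per well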
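Schedule: 48 h induction, then 1 h compound, then 30 min agonist, 37 °C. Buffer or medium: tetracycline-free induction medium containing charcoal-stripped FBS. Reagent: 1.0 µM final dexamethasone stimulus. Evaluation: nuclear versus cytoplasmic GR-EGFP signal, averaged per well. Signal: high-content fluorescence imaging after fixation.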
CHOP inh: inhibitors of CHOP induction in ER stress response | CHO-K1 CHOP-promoter luciferase, tunicamycin-induced, 15-18 h | inhibition, % at 10 µM | 3.8% of 220,000 active | AID 2732;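 active = compounds that reduced the stress-induced luciferase reporter signal by more than about 70% of percent inhibition, limit read from the data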;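 also: 0% = tunicamycin plus vehicle and 100% = wells without tunicamycin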
CHOP confirm: confirmation of CHOP induction inhibitors. shares compounds with CHOP inh. CHO-CHOP promoter luciferase reporter, tunicamycin-induced, luminescence. inhibition, % at 10 µM. 45% of 2,100 active. AID 504437;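 active = mean of three repeat readings of reporter signal inhibition above a set limit, cut at about 70% in these data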;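 also: 0% = tunicamycin plus vehicle and 100% = wells lacking tunicamycin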
Active calls of the source: *; i = inactive; / = not tested or not shown; + = active, no number.

SMILES | L major viab | MT stabilizer | Autophagy HCS | bCat nuc transl | Dynein cargo inh | CHOP inh | CHOP confirm
O=C(Cc1cccs1)N(CC1CCCO1)C1(C(=O)NC2CCCC2)CCCCC1 (stereo unspecified) | 23 | 6 | i | / | -0.12 | 9 | /
CCCC1/C(=N/O)CC(c2ccccc2)NC1c1ccccc1 (stereo unspecified) | 25 | 5 | i | 0 | -0.39 | 106* | 35
CCc1c(C)sc(NC(=O)CSc2nc3c(c(C(F)(F)F)n2)CCc2ccccc2-3)c1C#N | -5 | 7 | i | 1 | -0.86 | 97* | 72*
CCOC(=O)C1(Cc2cccc(OC)c2)CCN(Cc2cccn2-c2ccccn2)CC1 | 22 | 4 | i | -2 | 0.31 | -1 | /
COc1cc(/C=C2\CC/C(=C\c3cc(OC)c(O)c(OC)c3)C2=O)cc(OC)c1O | 58* | 3 | i | 4 | -1.5 | 101* | 101*
CC1=CC(C)(C)n2c(O)c(N=N)c3c(C)c(C)cc1c32 | / | / | / | 0 | -0.17 | 98* | 10
COc1ccc([N+](=O)[O-])cc1N(CC(=O)N1CCCC1)S(C)(=O)=O | -9 | 3 | i | -1 | -0.26 | -10 | /
COc1ccc(CNCCC2(C(C)C)CCOC(C)(C)C2)cc1 (stereo unspecified) | / | / | / | 0 | 0.86 | -1 | /
Cc1ccccc1CCN(C(=O)Cn1nnc2ccccc21)C(C(=O)NC(C)(C)C)c1ccsc1 (stereo unspecified) | -2 | 1 | i | -2 | -0.15 | 98* | -16
Cc1cccc(C(=O)N[C@H](C(=O)Nc2nccs2)C(C)C)c1 | -2 | 7 | i | -4 | -1.1 | 32 | /
S=C(Nc1ccccc1Cl)NC1CCCCCC1 | 14 | 2 | i | 0 | -0.75 | 0 | /
COc1ccc(CNC(=O)COC(=O)c2ccc(F)c(S(=O)(=O)N3CCCCC3)c2)cc1OC | / | / | / | 1 | 0.4 | 6 | /
Cc1cc2c3c(c1)C(C)(c1ccccc1)CC(C)(C)N3C(=O)C21C(C#N)=C(N)OC2=C1C(=O)CC(C)(C)C2 (stereo unspecified) | 51* | 3 | i | / | 0.044 | 107* | 97*
Cc1ccc(C)n1-c1ccc(C(=O)Nc2ccccc2)cc1 | 12 | 3 | i | 1 | -1.1 | 6 | /
Cc1ccc(C2=NN(S(=O)(=O)c3ccccc3)C(c3ccccc3O)C2)cc1 (stereo unspecified) | 97* | 7 | i | 2 | -0.24 | 106* | 38
COc1ccc(CCNC(=O)c2ccc(-c3ccc([N+](=O)[O-])cc3Cl)o2)cc1 | -1 | 5 | i | -1 | 0.035 | -4 | /
COC(=O)Oc1ccc(/C=N/NC(=O)CSCc2ccccc2Br)cc1OC | 41 | 4 | i | -11 | 0.27 | 96* | 75*
Cc1ccc(CNC(=O)C2CCC(CNc3nc(=S)[nH]c4ccccc34)CC2)cc1 (stereo unspecified) | -4 | 3 | i | 2 | 0.44 | 98* | 40
COC(=O)c1ccc(CSc2nnc(-c3c[nH]c4ccccc34)n2-c2ccccc2)cc1 | 42 | 5 | i | 1 | 0.15 | 33 | /
COc1ccc(OC)c(NC(=S)N(CCc2c(C)[nH]c3ccccc23)Cc2cccs2)c1 | 26 | 2 | i | 1 | -0.68 | 22 | /
CC(C)CCNC(=O)C(=O)Nc1ccccc1 | -3 | 5 | i | 2 | -0.17 | 13 | /
Cc1ccc(O)c(-c2cc(-c3cccc(F)c3)n[nH]2)c1 | 99* | 2 | i | -1 | 0.087 | 102* | 12
Cc1ccc(CNC(=O)CCCCCNc2nc(=S)[nH]c3ccccc23)cc1 | 0 | 3 | i | 1 | 0.65 | 41 | /
COC(=O)C(CO)NC(=O)C(C)NC(=O)CNC(=O)OCc1ccccc1 (stereo unspecified) | -7 | 4 | i | / | 0.54 | -11 | /
C=C1C(=O)O[C@@H]2C[C@@H](C)[C@@H]3C=CC(=O)[C@@]3(C)[C@@H](OC(C)=O)[C@H]12 | / | / | / | -1 | -3.6* | 107* | 120*
SMILES | L major viab | MT stabilizer | Autophagy HCS | bCat nuc transl | Dynein cargo inh | CHOP inh | CHOP confirm
Clc1ccc(Cn2cc(/C=N/n3cnnc3)c3ccccc32)c(Cl)c1 | 34 | 2 | i | 5 | -0.65 | 108* | 49
CC12CCC(C(=O)N(CC3CO3)C1=O)C2(C)C (stereo unspecified) | -5 | 2 | i | 1 | 0.16 | -25 | /
CCOCCCNc1ncnc2c1[nH]c1ccccc12 | 44 | 2 | i | / | -0.62 | 47 | /
Cc1c(N2C(=O)C(=O)/C(=C(/O)c3ccc(Cl)cc3)C2c2ccccc2)c(=O)n(-c2ccccc2)n1C (stereo unspecified) | -8 | 3 | i | 0 | -0.62 | 15 | /
O=C(COc1ccc(Cl)cc1)NCc1ccncc1 | -7 | 2 | i | -1 | -0.21 | -1 | /
Cc1ccc(-c2nn(-c3ccccc3)cc2C=C2C(=O)CC(C)(C)CC2=O)cc1 | 96* | 3 | i | -4 | -0.44 | 98* | -9
O=S(=O)(Nc1ccccc1)c1ccc(Oc2ncc(C(F)(F)F)cc2Cl)cc1 | -1 | 2 | i | 0 | 0.00038 | 109* | 115*
O=Nc1ccc(O)c2ncccc12 | / | / | / | -1 | -2.5 | 106* | 108*
COc1ccc(C2C(C(=O)c3ccccc3)=C(C)Nc3nc4ccccc4n32)cc1OC (stereo unspecified) | 22 | 5 | i | -2 | -1.2 | 7 | /
C=CCNC(=O)/C(C#N)=C/c1ccc2c(c1)OCCO2 | -1 | 3 | i | 0 | 0.42 | -29 | /
COC(=O)c1c(NC(=O)COC(=O)c2ccccc2O)sc2c1CCCCC2 | 6 | 3 | i | -1 | 1.6 | 10 | /
CC(NC(=O)COC(=O)c1ccc2c(c1)S(=O)(=O)N=C1CCCCCN12)C12CC3CC(CC(C3)C1)C2 (stereo unspecified) | -5 | 5 | i | 2 | -0.58 | 104* | -18
CCOc1ccc(Cn2nnc(C(=O)Nc3cc(OC)cc(OC)c3)c2N)cc1 | 1 | 4 | i | / | -0.5 | 38 | /
COc1ccc(S(=O)(=O)N(C)C)cc1NC(=O)COC(=O)c1nn(C)c(=O)c2ccccc12 | -5 | 6 | i | -2 | 1 | 15 | /
Cc1c(CN2CCC(CO)(CCOc3ccccc3)CC2)[nH]c2c(Cl)cccc12 | 100* | 29* | i | 1 | -0.38 | 105* | 71*
C=CCn1c(=O)c2ccccc2n2c(SCc3nnc(-c4ccccc4Br)o3)nnc12 | -2 | 3 | i | -1 | 0.37 | 50 | /
COc1ccc(C(=O)NNC(=O)c2ccccn2)cc1 | 26 | 5 | i | 3 | 0.66 | 104* | 124*
O=S(=O)(Nc1cccc2c1CCCC2)c1cccc(C(F)(F)F)c1 | 44 | 3 | i | 1 | -0.67 | 107* | 120*
